Reference: ChEMBL document CHEMBL1141077, “Synthesis and structure-activity relationship of a novel series of aminoalkylindoles with potential for imaging the neuronal cannabinoid receptor by positron emission tomography” (J Med Chem, 2005)

Target: Cannabinoid receptor 1 (Rattus norvegicus, UniProt P20272)
Assay: In vitro binding affinity against rat cannabinoid receptor 1 using 0.5 nM [3H]CP-55940
How it was run: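 Competition binding on membranes from frozen Sprague-Dawley rat cerebellum (0.6 mg tissue per tube) in pH 7.4 buffer: 50 mM Tris-HCl, 3 mM MgCl2, 1 mM EDTA, 0.5% fat-free BSA. Incubated 1 h at 30 °C with serial ligand dilutions. Nonspecific binding determined with excess unlabelled CP-55940. GF/C filtration, scintillation counting, quadruplicate. Ki from IC50 via Cheng-Prusoff, Kd 0.5 nM.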

Sequence of Cannabinoid receptor 1 (P20272 whole entry): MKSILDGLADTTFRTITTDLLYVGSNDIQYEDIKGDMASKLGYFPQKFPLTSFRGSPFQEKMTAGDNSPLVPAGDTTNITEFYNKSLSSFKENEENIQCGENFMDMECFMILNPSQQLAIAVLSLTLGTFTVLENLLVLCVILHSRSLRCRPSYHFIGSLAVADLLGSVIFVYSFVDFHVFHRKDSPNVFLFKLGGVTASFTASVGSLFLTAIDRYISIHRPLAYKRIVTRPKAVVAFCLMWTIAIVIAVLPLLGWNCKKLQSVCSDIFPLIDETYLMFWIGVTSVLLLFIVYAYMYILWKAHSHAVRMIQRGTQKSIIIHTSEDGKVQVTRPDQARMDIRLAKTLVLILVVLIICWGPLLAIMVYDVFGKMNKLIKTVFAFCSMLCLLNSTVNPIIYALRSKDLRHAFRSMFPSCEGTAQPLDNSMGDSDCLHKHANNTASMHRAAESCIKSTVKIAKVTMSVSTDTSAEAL

SMILES | Ki [nM]
CN1CCCCC1Cn1cc(C(=O)c2ccc(F)c3ccccc23)c2ccccc21 (stereo not given) | 0.7
CN1CCCCC1Cn1nc(C(=O)c2cccc3ccccc23)c2ccccc21 (stereo not given) | 1.4
CN1CCCCC1Cn1cc(C(=O)c2cccc3cc(O)ccc23)c2ccccc21 (stereo not given) | 4
CN1CCCCC1Cn1cc(C(=O)c2ccc(C#N)c3ccccc23)c2ccccc21 (stereo not given) | 1.1
CN1CCCCC1Cn1cc(C(=O)c2ccc(Br)c3ccccc23)c2ccccc21 (stereo not given) | 1.7
COc1ccc(C(=O)c2cn(CC3CCCCN3C)c3ccccc23)c2ccccc12 (stereo not given) | 2.3
CN1CCCCC1Cn1cc(C(=O)c2ccc([N+](=O)[O-])c3ccccc23)c2ccccc21 (stereo not given) | 12.4
CN1CCCCC1Cn1cc(C(=O)Nc2cccc3ccccc23)c2ccccc21 (stereo not given) | 100
CN1CCCCC1Cn1cc(C(=O)N2CCCC3CCCCC32)c2ccccc21 (stereo not given) | 12
CN1CCCCC1Cn1cc(C(=O)c2ccc(CCO)c3ccccc23)c2ccccc21 (stereo not given) | 1.3
CN1CCCCC1Cn1cc(C(=O)c2ccccc2I)c2ccccc21 (stereo not given) | 1.2
Cc1ccc(C(=O)c2cn(CC3CCCCN3C)c3ccccc23)c2ccccc12 (stereo not given) | 1.1
CN1CCCCC1Cn1cc(C(=O)c2ccc(O)c3ccccc23)c2ccccc21 (stereo not given) | 2.2
Cc1ccc2ccccc2c1C(=O)c1cn(CC2CCCCN2C)c2ccccc12 (stereo not given) | 7.8
CN1CCCCC1Cn1cc(C(=O)c2cccc3ccccc23)c2ccccc21 (stereo not given) | 0.9
